Test results taken from ChEMBL document CHEMBL5058577, “EUbOPEN Chemogenomics Library 2 (Multiplex)” (2022).

Tested on: U2OS
Assay: Multiplex assay against U2OS
Type: toxicity, cell-based
Conditions: human
Outline: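 On a CQ1 microscope at 37°C and 5% CO2, live cells were imaged after compound addition. They had been stained at seeding with Hoechst33342, BioTracker Green Microtubule Cytoskeleton Dye, MitoTracker Red and Annexin V Alexa Fluor 680. CellPathfinder machine-learning gating assigned cells to Hoechst high-intensity objects or normal cells, normal cells to healthy, pyknosed or fragmented nuclei, and pyknosed cells to mitotic or apoptotic. Tubulin, mitochondrial-mass and membrane-permeability phenotypes are per cents of healthy-nucleus cells.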

[1] = 12 h, 1 µM, compound concentration 1 uM, replicate 1
[2] = 12 h, 1 µM, compound concentration 1 uM, replicate 2
[3] = 12 h, 10 µM, compound concentration 10 uM, replicate 1
[4] = 12 h, 10 µM, compound concentration 10 uM, replicate 2
[5] = 24 h, 1 µM, compound concentration 1 uM, replicate 1
[6] = 24 h, 1 µM, compound concentration 1 uM, replicate 2
[7] = 24 h, 10 µM, compound concentration 10 uM, replicate 1
[8] = 24 h, 10 µM, compound concentration 10 uM, replicate 2
[9] = 48 h, 1 µM, compound concentration 1 uM, replicate 1
[10] = 48 h, 1 µM, compound concentration 1 uM, replicate 2
[11] = 48 h, 10 µM, compound concentration 10 uM, replicate 1
[12] = 48 h, 10 µM, compound concentration 10 uM, replicate 2

`CC(C)COc1ccc(CNC(=O)N(Cc2ccc(F)cc2)C2CCN(C)CC2)cc1` [PIMAVANSERIN] was tested, and the “Population Apoptotic (%)” value [1] was 84%, the “Population Fragmented Nuclei (%)” value [1] was 23% and the “Population Healthy Nuclei (%)” value [1] was 67%. The “Population Hoechst High Intensity Objects (%)” value [1] was 2%, the “Population Membrane Permeable-Phenotype (%)” value [1] was 6% and the “Population Mitochondria Different-Phenotype (%)” value [1] was 3%. The “Population Mitotic Cells (%)” value [1] was 16%, the “Population Normal (%)” value [1] was 97% and the “Population Pyknosed Nuclei (%)” value [1] was 9%. For the same compound, the “Population Tubulin-Different-Phenotype (%)” value [1] was 5%, the “Total Cell Count” value [1] was 265 and the “Population Apoptotic (%)” value [2] was 100%. The “Population Fragmented Nuclei (%)” value [2] was 11%, the “Population Healthy Nuclei (%)” value [2] was 80% and the “Population Hoechst High Intensity Objects (%)” value [2] was 0%. The “Population Mitochondria Different-Phenotype (%)” value [2] was 4%, the “Population Mitotic Cells (%)” value [2] was 0% and the “Population Normal (%)” value [2] was 99%. The “Population Pyknosed Nuclei (%)” value [2] was 7%, the “Population Tubulin-Different-Phenotype (%)” value [2] was 6% and the “Total Cell Count” value [2] was 136. The “Population Apoptotic (%)” value [3] was 67%, the “Population Fragmented Nuclei (%)” value [3] was 23% and the “Population Healthy Nuclei (%)” value [3] was 48%. For the same compound, the “Population Hoechst High Intensity Objects (%)” value [3] was 5%, the “Population Membrane Permeable-Phenotype (%)” value [3] was 48% and the “Population Mitochondria Different-Phenotype (%)” value [3] was 73%. The “Population Mitotic Cells (%)” value [3] was 32%, the “Population Normal (%)” value [3] was 94% and the “Population Pyknosed Nuclei (%)” value [3] was 27%. The “Population Tubulin-Different-Phenotype (%)” value [3] was 77%, the “Total Cell Count” value [3] was 202 and the “Population Apoptotic (%)” value [4] was 71%. The “Population Fragmented Nuclei (%)” value [4] was 18%, the “Population Healthy Nuclei (%)” value [4] was 54% and the “Population Hoechst High Intensity Objects (%)” value [4] was 4%. For the same compound, the “Population Membrane Permeable-Phenotype (%)” value [4] was 26%, the “Population Mitochondria Different-Phenotype (%)” value [4] was 70% and the “Population Mitotic Cells (%)” value [4] was 28%. For the same compound, the “Population Normal (%)” value [4] was 95%, the “Population Pyknosed Nuclei (%)” value [4] was 26% and the “Population Tubulin-Different-Phenotype (%)” value [4] was 52%. The “Total Cell Count” value [4] was 124, the “Population Apoptotic (%)” value [5] was 92% and the “Population Fragmented Nuclei (%)” value [5] was 22%. For the same compound, the “Population Healthy Nuclei (%)” value [5] was 67%, the “Population Hoechst High Intensity Objects (%)” value [5] was 2% and the “Population Membrane Permeable-Phenotype (%)” value [5] was 10%. The “Population Mitochondria Different-Phenotype (%)” value [5] was 4%, the “Population Mitotic Cells (%)” value [5] was 7% and the “Population Normal (%)” value [5] was 97%. The “Population Pyknosed Nuclei (%)” value [5] was 9%, the “Population Tubulin-Different-Phenotype (%)” value [5] was 6% and the “Total Cell Count” value [5] was 294. For the same compound, the “Population Apoptotic (%)” value [6] was 78%, the “Population Fragmented Nuclei (%)” value [6] was 11% and the “Population Healthy Nuclei (%)” value [6] was 80%. For the same compound, the “Population Hoechst High Intensity Objects (%)” value [6] was 1%, the “Population Membrane Permeable-Phenotype (%)” value [6] was 11% and the “Population Mitochondria Different-Phenotype (%)” value [6] was 8%. The “Population Mitotic Cells (%)” value [6] was 21%, the “Population Normal (%)” value [6] was 98% and the “Population Pyknosed Nuclei (%)” value [6] was 8%. For the same compound, the “Total Cell Count” value [6] was 163, the “Population Apoptotic (%)” value [7] was 88% and the “Population Fragmented Nuclei (%)” value [7] was 28%. The “Population Healthy Nuclei (%)” value [7] was 40%, the “Population Hoechst High Intensity Objects (%)” value [7] was 10% and the “Population Membrane Permeable-Phenotype (%)” value [7] was 32%. For the same compound, the “Population Mitochondria Different-Phenotype (%)” value [7] was 67%, the “Population Mitotic Cells (%)” value [7] was 11% and the “Population Normal (%)” value [7] was 89%. For the same compound, the “Population Pyknosed Nuclei (%)” value [7] was 31%, the “Population Tubulin-Different-Phenotype (%)” value [7] was 49% and the “Total Cell Count” value [7] was 214. For the same compound, the “Population Apoptotic (%)” value [8] was 79%, the “Population Fragmented Nuclei (%)” value [8] was 16% and the “Population Healthy Nuclei (%)” value [8] was 50%. For the same compound, the “Population Hoechst High Intensity Objects (%)” value [8] was 3%, the “Population Membrane Permeable-Phenotype (%)” value [8] was 30% and the “Population Mitochondria Different-Phenotype (%)” value [8] was 75%. For the same compound, the “Population Mitotic Cells (%)” value [8] was 20%, the “Population Normal (%)” value [8] was 96% and the “Population Pyknosed Nuclei (%)” value [8] was 33%. The “Total Cell Count” value [8] was 135, the “Population Apoptotic (%)” value [9] was 87% and the “Population Fragmented Nuclei (%)” value [9] was 19%. The “Population Healthy Nuclei (%)” value [9] was 68%, the “Population Hoechst High Intensity Objects (%)” value [9] was 2% and the “Population Membrane Permeable-Phenotype (%)” value [9] was 6%. The “Population Mitochondria Different-Phenotype (%)” value [9] was 5%, the “Population Mitotic Cells (%)” value [9] was 12% and the “Population Normal (%)” value [9] was 97%. For the same compound, the “Population Pyknosed Nuclei (%)” value [9] was 12%, the “Population Tubulin-Different-Phenotype (%)” value [9] was 4% and the “Total Cell Count” value [9] was 393. The “Population Apoptotic (%)” value [10] was 92%, the “Population Fragmented Nuclei (%)” value [10] was 12% and the “Population Healthy Nuclei (%)” value [10] was 76%. The “Population Hoechst High Intensity Objects (%)” value [10] was 1%, the “Population Membrane Permeable-Phenotype (%)” value [10] was 5% and the “Population Mitotic Cells (%)” value [10] was 7%. The “Population Normal (%)” value [10] was 98%, the “Population Pyknosed Nuclei (%)” value [10] was 11% and the “Population Tubulin-Different-Phenotype (%)” value [10] was 2%. The “Total Cell Count” value [10] was 234, the “Population Apoptotic (%)” value [11] was 98% and the “Population Fragmented Nuclei (%)” value [11] was 38%. The “Population Healthy Nuclei (%)” value [11] was 19%, the “Population Hoechst High Intensity Objects (%)” value [11] was 13% and the “Population Membrane Permeable-Phenotype (%)” value [11] was 40%. For the same compound, the “Population Mitochondria Different-Phenotype (%)” value [11] was 56%, the “Population Mitotic Cells (%)” value [11] was 1% and the “Population Normal (%)” value [11] was 86%. For the same compound, the “Population Pyknosed Nuclei (%)” value [11] was 42%, the “Population Tubulin-Different-Phenotype (%)” value [11] was 54% and the “Total Cell Count” value [11] was 222. The “Population Apoptotic (%)” value [12] was 95%, the “Population Healthy Nuclei (%)” value [12] was 15% and the “Population Hoechst High Intensity Objects (%)” value [12] was 8%. For the same compound, the “Population Membrane Permeable-Phenotype (%)” value [12] was 66%, the “Population Mitochondria Different-Phenotype (%)” value [12] was 80% and the “Population Mitotic Cells (%)” value [12] was 4%. For the same compound, the “Population Normal (%)” value [12] was 91%, the “Population Pyknosed Nuclei (%)” value [12] was 45% and the “Population Tubulin-Different-Phenotype (%)” value [12] was 71%. For the same compound, the “Total Cell Count” value [12] was 146.
